The target of series [1] is Toll-like receptor 3 (Homo sapiens) (UniProt O15455). In words: Activation of human TLR3 expressed in HEK293 assessed as induction of NF-kappaB activity reporter gene assay. It counts as cell-based.
In series [2] the target is T1, Toll-like receptor 7 (Homo sapiens) (UniProt Q9NYK1).
T1 sequence (whole entry): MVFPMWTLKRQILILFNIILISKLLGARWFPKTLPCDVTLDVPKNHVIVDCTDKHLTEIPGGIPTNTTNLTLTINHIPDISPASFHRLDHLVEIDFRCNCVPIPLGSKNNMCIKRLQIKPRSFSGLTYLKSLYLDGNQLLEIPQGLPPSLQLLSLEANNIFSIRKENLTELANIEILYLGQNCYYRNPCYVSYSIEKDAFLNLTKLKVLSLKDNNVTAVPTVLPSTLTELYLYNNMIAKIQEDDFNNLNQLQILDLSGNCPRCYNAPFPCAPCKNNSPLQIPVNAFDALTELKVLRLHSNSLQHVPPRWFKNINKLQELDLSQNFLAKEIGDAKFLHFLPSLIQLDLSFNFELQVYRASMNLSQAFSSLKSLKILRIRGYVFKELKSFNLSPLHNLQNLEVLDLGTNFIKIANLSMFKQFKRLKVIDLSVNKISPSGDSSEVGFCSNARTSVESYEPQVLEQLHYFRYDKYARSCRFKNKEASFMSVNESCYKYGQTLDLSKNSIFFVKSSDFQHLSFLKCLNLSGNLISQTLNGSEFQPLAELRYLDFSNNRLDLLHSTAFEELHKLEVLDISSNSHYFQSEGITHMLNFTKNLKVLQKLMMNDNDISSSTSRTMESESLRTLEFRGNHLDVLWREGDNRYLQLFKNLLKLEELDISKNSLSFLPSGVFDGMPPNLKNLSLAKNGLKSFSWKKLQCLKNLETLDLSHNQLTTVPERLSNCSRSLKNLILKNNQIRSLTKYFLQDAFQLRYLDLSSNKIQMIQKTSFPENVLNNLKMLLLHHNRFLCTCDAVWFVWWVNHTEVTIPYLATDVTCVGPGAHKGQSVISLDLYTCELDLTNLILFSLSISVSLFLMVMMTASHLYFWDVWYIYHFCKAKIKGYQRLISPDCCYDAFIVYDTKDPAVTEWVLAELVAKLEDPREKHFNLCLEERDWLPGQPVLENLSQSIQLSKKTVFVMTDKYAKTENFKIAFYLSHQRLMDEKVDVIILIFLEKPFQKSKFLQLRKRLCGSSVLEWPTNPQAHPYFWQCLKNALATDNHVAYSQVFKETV
In words: Activation of human TLR7 expressed in HEK293XL assessed as fold induction of NF-kappaB activity at 50 ug/ml after 18 hrs by reporter gene assay relative to control. In a few lines:
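HEK293 cells stably expressing human TLR7 or TLR8, transiently transfected with SEAP reporter plasmid; medium replaced, SIMRA compounds added, 18 h incubation. Supernatant SEAP measured by QuantiBlue; expressed as fold increase in NF-κB activity over PBS control. Tabulated data at 50 μg/mL, representative of three independent experiments.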
For orientation: A reporter such as luciferase makes a cellular process visible.

Series [3] is filed under the species Homo sapiens. Put plainly: Ratio of human TLR7 activity to human TLR8 activity. In short, it runs like this:
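TLR7/TLR8 ratio computed from fold NF-κB (SEAP reporter) activation in HEK293 cells stably expressing human TLR7 versus TLR8, compounds at 50 μg/mL, 18 h exposure; representative of three independent experiments.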

Series [4] is described as follows: Metabolic stability in human serum assessed as full length product remaining after 10 mins by HPLC. It counts as ADME, cell-free. The note with it: read-out: Stability. In short, it runs like this:
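About 0.5 A260 units compound in 1% human serum in PBS, 37 °C; aliquot taken at 10 min, analysed by anion-exchange HPLC for percent intact full-length product.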

Active and inactive are the calls of the source. The rule behind the calls is not given here.

Chain of Toll-like receptor 3 (Homo sapiens) (O15455 whole entry): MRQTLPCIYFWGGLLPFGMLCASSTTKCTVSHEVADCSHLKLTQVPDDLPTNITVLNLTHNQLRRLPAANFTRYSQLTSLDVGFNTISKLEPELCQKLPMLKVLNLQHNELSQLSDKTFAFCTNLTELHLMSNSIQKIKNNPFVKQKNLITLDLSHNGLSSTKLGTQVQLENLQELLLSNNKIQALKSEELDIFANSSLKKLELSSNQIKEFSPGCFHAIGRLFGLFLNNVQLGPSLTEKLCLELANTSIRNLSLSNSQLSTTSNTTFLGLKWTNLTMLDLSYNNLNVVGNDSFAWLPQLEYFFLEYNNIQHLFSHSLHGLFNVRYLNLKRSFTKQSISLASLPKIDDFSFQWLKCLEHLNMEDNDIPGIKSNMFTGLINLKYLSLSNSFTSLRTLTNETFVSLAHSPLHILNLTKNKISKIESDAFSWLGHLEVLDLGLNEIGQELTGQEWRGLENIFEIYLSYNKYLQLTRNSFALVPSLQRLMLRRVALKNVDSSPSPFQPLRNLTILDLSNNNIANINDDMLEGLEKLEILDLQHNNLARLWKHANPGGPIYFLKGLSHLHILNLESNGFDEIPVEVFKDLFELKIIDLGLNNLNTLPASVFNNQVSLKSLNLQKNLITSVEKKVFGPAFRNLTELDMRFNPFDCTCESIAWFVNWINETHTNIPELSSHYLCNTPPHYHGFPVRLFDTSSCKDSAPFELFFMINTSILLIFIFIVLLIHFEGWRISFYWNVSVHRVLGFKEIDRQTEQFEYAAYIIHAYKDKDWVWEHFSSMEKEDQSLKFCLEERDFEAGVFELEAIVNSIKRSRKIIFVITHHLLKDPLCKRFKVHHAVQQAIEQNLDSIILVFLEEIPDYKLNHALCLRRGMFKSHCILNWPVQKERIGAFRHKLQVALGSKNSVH

With `Nc1ccn([C@@H]2O[C@H](COP(=O)(S)O[C@H]3[C@@H](O)[C@H](n4cnc5c(N)ncnc54)O[C@@H]3CO)[C@@H](OP(=O)(S)OC[C@H]3O[C@@H](n4ccc5c(=O)[nH]c(N)nc54)[C@H](O)[C@@H]3OP(=O)(S)OC[C@H]3O[C@@H](n4ccc(N)nc4=O)[C@H](O)[C@@H]3OP(=O)(S)OC[C@H]3O[C@@H](n4ccc(=O)[nH]c4=O)[C@H](O)[C@@H]3OP(=O)(S)OC[C@H]3O[C@@H](n4ccc5c(=O)[nH]c(N)nc54)[C@H](O)[C@@H]3OP(=O)(S)OC[C@H]3O[C@@H](n4cnc5c(N)ncnc54)[C@H](O)[C@@H]3OP(=O)(S)OC[C@H]3O[C@@H](n4ccc5c(=O)[nH]c(N)nc54)[C@H](O)[C@@H]3OP(=O)(S)OC[C@H]3O[C@@H](n4ccc(N)nc4=O)[C@H](O)[C@@H]3OP(=O)(S)OC[C@H]3O[C@@H](n4ccc(=O)[nH]c4=O)[C@H](O)[C@@H]3OP(=O)(S)OC[C@H]3O[C@@H](n4ccc(=O)[nH]c4=O)[C@H](O)[C@@H]3OP(=O)(S)OCC(O)COP(=O)(S)O[C@H]3[C@@H](O)[C@H](n4ccc(=O)[nH]c4=O)O[C@@H]3COP(=O)(S)O[C@H]3[C@@H](O)[C@H](n4ccc(=O)[nH]c4=O)O[C@@H]3COP(=O)(S)O[C@H]3[C@@H](O)[C@H](n4ccc(N)nc4=O)O[C@@H]3COP(=O)(S)O[C@H]3[C@@H](O)[C@H](n4ccc5c(=O)[nH]c(N)nc54)O[C@@H]3COP(=O)(S)O[C@H]3[C@@H](O)[C@H](n4cnc5c(N)nc(N)nc54)O[C@@H]3COP(=O)(S)O[C@H]3[C@@H](O)[C@H](n4ccc5c(=O)[nH]c(N)nc54)O[C@@H]3COP(=O)(S)O[C@H]3[C@@H](O)[C@H](n4ccc(=O)[nH]c4=O)O[C@@H]3COP(=O)(S)O[C@H]3[C@@H](O)[C@H](n4ccc(N)nc4=O)O[C@@H]3COP(=O)(S)O[C@H]3[C@@H](O)[C@H](n4ccc5c(=O)[nH]c(N)nc54)O[C@@H]3COP(=O)(S)O[C@H]3[C@@H](O)[C@H](n4ccc(N)nc4=O)O[C@@H]3COP(=O)(S)O[C@H]3[C@@H](O)[C@H](n4cnc5c(N)ncnc54)O[C@@H]3CO)[C@H]2O)c(=O)n1` (some centres not stated), the result in series [1] was inactive. Also, the fold change (FC) in series [2] was determined as 26.6. Moreover, in series [3], the Ratio is 29.6. For the same compound, the remaining at 10 min in series [4] is 78%.

In the case of `Nc1ccn([C@@H]2O[C@H](COP(=O)(S)O[C@H]3[C@@H](O)[C@H](n4cnc5c(N)ncnc54)O[C@@H]3COP(=O)(S)O[C@H]3[C@@H](O)[C@H](n4cnc5c(N)ncnc54)O[C@@H]3CO)[C@@H](OP(=O)(S)OC[C@H]3O[C@@H](n4ccc(=O)[nH]c4=O)[C@H](O)[C@@H]3OP(=O)(S)OC[C@H]3O[C@@H](n4ccc(=O)[nH]c4=O)[C@H](O)[C@@H]3OP(=O)(S)OC[C@H]3O[C@@H](n4ccc5c(=O)[nH]c(N)nc54)[C@H](O)[C@@H]3OP(=O)(S)OC[C@H]3O[C@@H](n4cnc5c(N)ncnc54)[C@H](O)[C@@H]3OP(=O)(S)OC[C@H]3O[C@@H](n4ccc5c(=O)[nH]c(N)nc54)[C@H](O)[C@@H]3OP(=O)(S)OC[C@H]3O[C@@H](n4ccc(N)nc4=O)[C@H](O)[C@@H]3OP(=O)(S)OC[C@H]3O[C@@H](n4ccc(=O)[nH]c4=O)[C@H](O)[C@@H]3OP(=O)(S)OC[C@H]3O[C@@H](n4ccc(=O)[nH]c4=O)[C@H](O)[C@@H]3OP(=O)(S)OCC(O)COP(=O)(S)O[C@H]3[C@@H](O)[C@H](n4ccc(=O)[nH]c4=O)O[C@@H]3COP(=O)(S)O[C@H]3[C@@H](O)[C@H](n4ccc(=O)[nH]c4=O)O[C@@H]3COP(=O)(S)O[C@H]3[C@@H](O)[C@H](n4ccc(N)nc4=O)O[C@@H]3COP(=O)(S)O[C@H]3[C@@H](O)[C@H](n4ccc5c(=O)[nH]c(N)nc54)O[C@@H]3COP(=O)(S)O[C@H]3[C@@H](O)[C@H](n4cnc5c(N)ncnc54)O[C@@H]3COP(=O)(S)O[C@H]3[C@@H](O)[C@H](n4ccc5c(=O)[nH]c(N)nc54)O[C@@H]3COP(=O)(S)O[C@H]3[C@@H](O)[C@H](n4ccc(=O)[nH]c4=O)O[C@@H]3COP(=O)(S)O[C@H]3[C@@H](O)[C@H](n4ccc(=O)[nH]c4=O)O[C@@H]3COP(=O)(S)O[C@H]3[C@@H](O)[C@H](n4ccc(N)nc4=O)O[C@@H]3COP(=O)(S)O[C@H]3[C@@H](O)[C@H](n4cnc5c(N)ncnc54)O[C@@H]3COP(=O)(S)O[C@H]3[C@@H](O)[C@H](n4cnc5c(N)ncnc54)O[C@@H]3CO)[C@H]2O)c(=O)n1` (some centres not stated), the outcome in series [1] was inactive. In addition, the fold change (FC) in series [2] was 20.1. Moreover, the Ratio in series [3] was 20.1. Further, the remaining at 10 min in series [4] turned out to be 82%.

On to `Nc1ccn([C@@H]2O[C@H](COP(=O)(S)O[C@H]3[C@@H](O)[C@H](n4ccc5c(=O)[nH]c(N)nc54)O[C@@H]3COP(=O)(S)O[C@H]3[C@@H](O)[C@H](n4cnc5c(N)ncnc54)O[C@@H]3COP(=O)(S)O[C@H]3[C@@H](O)[C@H](n4cnc5c(N)ncnc54)O[C@@H]3COP(=O)(S)O[C@H]3[C@@H](O)[C@H](n4ccc5c(=O)[nH]c(N)nc54)O[C@@H]3COP(=O)(S)O[C@H]3[C@@H](O)[C@H](n4ccc(=O)[nH]c4=O)O[C@@H]3COP(=O)(S)O[C@H]3[C@@H](O)[C@H](n4ccc(=O)[nH]c4=O)O[C@@H]3COP(=O)(S)O[C@H]3[C@@H](O)[C@H](n4cnc5c(N)ncnc54)O[C@@H]3COP(=O)(S)O[C@H]3[C@@H](O)[C@H](n4cnc5c(N)ncnc54)O[C@@H]3CO)[C@@H](OP(=O)(S)OC[C@H]3O[C@@H](n4ccc(=O)[nH]c4=O)[C@H](O)[C@@H]3OP(=O)(S)OC[C@H]3O[C@@H](n4ccc5c(=O)[nH]c(N)nc54)[C@H](O)[C@@H]3OP(=O)(S)OCC(O)COP(=O)(S)O[C@H]3[C@@H](O)[C@H](n4ccc5c(=O)[nH]c(N)nc54)O[C@@H]3COP(=O)(S)O[C@H]3[C@@H](O)[C@H](n4ccc(=O)[nH]c4=O)O[C@@H]3COP(=O)(S)O[C@H]3[C@@H](O)[C@H](n4ccc(N)nc4=O)O[C@@H]3COP(=O)(S)O[C@H]3[C@@H](O)[C@H](n4ccc5c(=O)[nH]c(N)nc54)O[C@@H]3COP(=O)(S)O[C@H]3[C@@H](O)[C@H](n4cnc5c(N)ncnc54)O[C@@H]3COP(=O)(S)O[C@H]3[C@@H](O)[C@H](n4cnc5c(N)ncnc54)O[C@@H]3COP(=O)(S)O[C@H]3[C@@H](O)[C@H](n4ccc5c(=O)[nH]c(N)nc54)O[C@@H]3COP(=O)(S)O[C@H]3[C@@H](O)[C@H](n4ccc(=O)[nH]c4=O)O[C@@H]3COP(=O)(S)O[C@H]3[C@@H](O)[C@H](n4ccc(=O)[nH]c4=O)O[C@@H]3COP(=O)(S)O[C@H]3[C@@H](O)[C@H](n4cnc5c(N)ncnc54)O[C@@H]3COP(=O)(S)O[C@H]3[C@@H](O)[C@H](n4cnc5c(N)ncnc54)O[C@@H]3CO)[C@H]2O)c(=O)n1` (some centres not stated), for which the outcome in series [1] was inactive. The fold change (FC) in series [2] turned out to be 13.7. The Ratio in series [3] is 19.6. The remaining at 10 min in series [4] worked out at 76%.

These data come from ChEMBL document CHEMBL1154352, “Toll-like receptor 7 selective synthetic oligoribonucleotide agonists: synthesis and structure-activity relationship studies” (J Med Chem, 2009).
